Holding throughout (type): functional
One assay deals with Streptococcus pyogenes. In words: Antibacterial activity against Streptococcus pyogenes. As to conditions: Streptococcus pyogenes; read-out: MIC.
For another assay, the species on record is Cavia porcellus. In words: In vitro relative anticholinergic potential in isolated guinea pig trachea. In short, it runs like this:
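Guinea pig trachea in Krebs' solution at 37.5 °C, 95% O2/5% CO2, pH 7.4, 2 g resting tension. Cumulative carbachol log dose-response curve (3-fold steps) run before and 30 min after adding antagonist at 1 mM. […] Tukey test on log2 dose ratios.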

In the next assay the test system is Streptococcus pneumoniae. Put plainly: Antibacterial activity against Streptococcus pneumoniae. Conditions: Streptococcus pneumoniae; read-out: MIC.
Assay [1] relates to Pseudomonas aeruginosa. Put plainly: Antibacterial activity against Pseudomonas aeruginosa PS18. Conditions: Pseudomonas aeruginosa; read-out: MIC.
Assay [2] deals with Klebsiella pneumoniae. Put plainly: microbe, parasite or virus in culture. Conditions: Klebsiella pneumoniae; read-out: MIC.
In assay [3] the test system is Escherichia coli. Put plainly: Antibacterial activity against Escherichia coli TEM. Conditions: Escherichia coli; read-out: MIC.
Assay [4] deals with Escherichia coli. Put plainly: Antibacterial activity against Escherichia coli EC14. Conditions: Escherichia coli; read-out: MIC.
For assay [5], the system named is Enterobacter cloacae. In words: Antibacterial activity against Enterobacter cloacae 265A. Conditions: Enterobacter cloacae; read-out: MIC.
Assay [6] concerns Klebsiella pneumoniae. In words: Antibacterial activity against Klebsiella pneumoniae X26. Conditions: Klebsiella pneumoniae; read-out: MIC.
In assay [7] the test system is Pseudomonas aeruginosa. Put plainly: Antibacterial activity against Pseudomonas aeruginosa X528. As to conditions: Pseudomonas aeruginosa; read-out: MIC.
For another assay, the system named is Enterococcus faecium. In words: Antibacterial activity against Enterococcus faecium. Conditions: Enterococcus faecium; read-out: MIC.
Assay [8] has as its system Staphylococcus aureus. In words: Antibacterial activity against penicillin G susceptible Staphylococcus aureus. As to conditions: Staphylococcus aureus; read-out: MIC.
For assay [9], the system named is Escherichia coli. Put plainly: In vitro relative hydrolysis rate against Escherichia coli IIIa. A digest of the protocol:
(§1)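 Spectrophotometric hydrolysis at 265 nm, substrate exposed to partially purified cell-free β-lactamase preparations; rate expressed as percentage of the cephaloridine rate.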

The subject of assay [10] is Enterobacter cloacae. In words: In vitro relative hydrolysis rate against Enterobacter Ia. A digest of the protocol:
as §1

Assay [11] has as its system Staphylococcus aureus. Put plainly: In vivo efficacy against Staphylococcus aureus infected mice treated at 1 hr and 5 hr post infection.
Assay [12] concerns Klebsiella pneumoniae. In words: In vitro relative hydrolysis rate against Klebsiella IV. A digest of the protocol: as §1
Assay [13] concerns Staphylococcus aureus. Put plainly: In vitro relative hydrolysis rate against Staphylococcus aureus. A digest of the protocol: as §1
Assay [14] deals with Pseudomonas aeruginosa. Put plainly: In vitro relative hydrolysis rate against Pseudomonas Id. In short, it runs like this: as §1
Assay [15] deals with Staphylococcus aureus. In words: In vivo efficacy against Staphylococcus aureus infections in mice. Conditions: Staphylococcus aureus; read-out: MIC.
In the next assay the test system is Serratia marcescens. Put plainly: Antibacterial activity against Serratia marcescens SE3. As to conditions: Serratia marcescens; read-out: MIC.
The subject of assay [16] is Pseudomonas aeruginosa. Put plainly: In vivo efficacy against Pseudomonas aeruginosa infected mice treated at 1 hr and 5 hr post infection. As to conditions: Pseudomonas aeruginosa; read-out: ED50.
The subject of assay [17] is Escherichia coli. In words: In vivo efficacy against Escherichia coli infected mice treated at 1 hr and 5 hr post infection. Conditions: Escherichia coli; read-out: ED50.
Assay [18] concerns Staphylococcus aureus. In words: Antibacterial activity against penicillin G resistance Staphylococcus aureus. As to conditions: Staphylococcus aureus; read-out: MIC.
Assay [19] relates to Escherichia coli. In words: In vivo efficacy against Escherichia coli infections in mice. Conditions: Escherichia coli; read-out: MIC.
For assay [20], the system named is Enterobacter cloacae. Put plainly: Antibacterial activity against Enterobacter cloacae EB5. As to conditions: Enterobacter cloacae; read-out: MIC.
The test system of assay [21] is Pseudomonas aeruginosa. Put plainly: In vivo efficacy against Pseudomonas aeruginosa infections in mice. As to conditions: Pseudomonas aeruginosa; read-out: MIC.
[22] abbreviates: Staphylococcus aureus, read-out: ED50.

Converted amounts (≈) assume the structure as drawn.

For the compound `CO/N=C(\C(=O)N[C@@H]1C(=O)N2C(C(=O)[O-])=C(C[n+]3ccc4c(c3)nc(C)n4C)CS[C@H]12)c1csc(N)n1`, the MIC in the assay with Streptococcus pyogenes turned out to be 0.008 µg/mL (≈ 0.0147 µM); with Streptococcus pneumoniae, 0.008 µg/mL (≈ 0.0147 µM); in the assay on Pseudomonas aeruginosa [1], 8 µg/mL (≈ 14.7 µM); in the assay on Klebsiella pneumoniae [2], 2 µg/mL (≈ 3.69 µM); in the assay on Escherichia coli [3] it was 0.008 µg/mL (≈ 0.0147 µM); with Escherichia coli [4] it was 0.008 µg/mL (≈ 0.0147 µM). Besides, the MIC in the assay with Enterobacter cloacae [5] turned out to be 4 µg/mL (≈ 7.37 µM); with Klebsiella pneumoniae [6] it was 0.008 µg/mL (≈ 0.0147 µM); in the assay on Pseudomonas aeruginosa [7], 4 µg/mL (≈ 7.37 µM); in the assay with Enterococcus faecium, 128 µg/mL (≈ 236 µM); in the assay with Staphylococcus aureus [8] it was 2 µg/mL (≈ 3.69 µM). In the assay listed under Cavia porcellus, this compound came in with an RAP of 1.

Regarding `CO/N=C(\C(=O)N[C@@H]1C(=O)N2C(C(=O)[O-])=C(C[n+]3ccc(CC(=O)NO)cc3)CS[C@H]12)c1csc(N)n1` (stereo in doubt; 11), the Hydrolysis rate in the assay on Escherichia coli [9] was determined as 0.5; with Enterobacter cloacae [10], 0.4; in the assay on Klebsiella pneumoniae [12] it was 10.4; with Staphylococcus aureus [13], 3.4; with Pseudomonas aeruginosa [14] it was 0.1. Moreover, in the assay with Staphylococcus aureus [11], the ED50 – broadly, the midpoint of the dose-response relation – turned out to be 4 mg/kg.

For `CO/N=C(\C(=O)N[C@@H]1C(=O)N2C(C(=O)[O-])=C(C[n+]3ccc4nc(C)n(C)c4c3)CS[C@H]12)c1csc(N)n1`, the MIC in the assay on Streptococcus pyogenes was determined as 0.015 µg/mL (≈ 0.0276 µM); in the assay on Streptococcus pneumoniae, 0.015 µg/mL (≈ 0.0276 µM); in the assay on Pseudomonas aeruginosa [1] it was 8 µg/mL (≈ 14.7 µM); with Klebsiella pneumoniae [2], 2 µg/mL (≈ 3.69 µM); with Escherichia coli [3] it was 0.015 µg/mL (≈ 0.0276 µM); in the assay on Escherichia coli [4], 0.015 µg/mL (≈ 0.0276 µM). Moreover, the MIC in the assay on Enterobacter cloacae [5] is 4 µg/mL (≈ 7.37 µM); with Klebsiella pneumoniae [6], 0.015 µg/mL (≈ 0.0276 µM); in the assay on Pseudomonas aeruginosa [7] it was 2 µg/mL (≈ 3.69 µM); in the assay on Enterococcus faecium it was 128 µg/mL (≈ 236 µM); with Staphylococcus aureus [8] it was 2 µg/mL (≈ 3.69 µM). In the assay listed under Cavia porcellus, this compound returned an RAP of 2.

Consider `CO/N=C(\C(=O)N[C@@H]1C(=O)N2C(C(=O)[O-])=C(C[n+]3cccc4c(N)cccc43)CS[C@H]12)c1csc(N)n1`, for which the Hydrolysis rate with Escherichia coli [9] is given as 0.7; in the assay on Enterobacter cloacae [10], 1.1; with Klebsiella pneumoniae [12] it was 6.8; with Staphylococcus aureus [13], 0.2; in the assay on Pseudomonas aeruginosa [14], 0.6. Moreover, the MIC with Streptococcus pyogenes was below 0.008 µg/mL; in the assay with Staphylococcus aureus [15] it was 0.5 µg/mL (≈ 0.927 µM); with Serratia marcescens, 0.06 µg/mL (≈ 0.111 µM); in the assay with Streptococcus pneumoniae, 0.015 µg/mL (≈ 0.0278 µM); in the assay with Pseudomonas aeruginosa [1], 2 µg/mL (≈ 3.71 µM); in the assay with Klebsiella pneumoniae [2], 2 µg/mL (≈ 3.71 µM). Moreover, the MIC came out at 0.015 µg/mL (≈ 0.0278 µM) in the assay on Escherichia coli [3]; 0.015 µg/mL (≈ 0.0278 µM) with Escherichia coli [4]; 8 µg/mL (≈ 14.8 µM) with Enterobacter cloacae [5]; 0.015 µg/mL (≈ 0.0278 µM) in the assay on Klebsiella pneumoniae [6]; 2 µg/mL (≈ 3.71 µM) in the assay with Pseudomonas aeruginosa [7]; 2 µg/mL (≈ 3.71 µM) with Staphylococcus aureus [18]. In addition, the MIC in the assay on Escherichia coli [19] is 0.03 µg/mL (≈ 0.0556 µM); with Enterococcus faecium, 128 µg/mL (≈ 237 µM); in the assay with Enterobacter cloacae [20], 0.06 µg/mL (≈ 0.111 µM); in the assay with Pseudomonas aeruginosa [21], 2 µg/mL (≈ 3.71 µM); in the assay with Staphylococcus aureus [8] it was 1 µg/mL (≈ 1.85 µM). Also, the ED50 with Staphylococcus aureus [11] (setting [22]) was 0.2 mg/kg; in the assay on Pseudomonas aeruginosa [16], 6 mg/kg; with Escherichia coli [17], below 0.03 mg/kg.

Regarding `CCC(CC)c1cc[n+](CC2=C(C(=O)[O-])N3C(=O)[C@@H](NC(=O)/C(=N\OC)c4csc(N)n4)[C@H]3SC2)cc1`, the MIC is below 0.008 µg/mL in the assay with Streptococcus pyogenes; 4 µg/mL (≈ 7.34 µM) in the assay with Staphylococcus aureus [15]; 0.5 µg/mL (≈ 0.918 µM) with Serratia marcescens; 0.015 µg/mL (≈ 0.0275 µM) in the assay with Streptococcus pneumoniae; 64 µg/mL (≈ 118 µM) with Pseudomonas aeruginosa [1]; 8 µg/mL (≈ 14.7 µM) with Klebsiella pneumoniae [2]. The MIC in the assay on Escherichia coli [3] turned out to be 0.06 µg/mL (≈ 0.11 µM); in the assay on Escherichia coli [4] it was 0.125 µg/mL (≈ 0.23 µM); in the assay with Enterobacter cloacae [5] it was 16 µg/mL (≈ 29.4 µM); in the assay with Klebsiella pneumoniae [6], 0.03 µg/mL (≈ 0.0551 µM); in the assay on Pseudomonas aeruginosa [7], 16 µg/mL (≈ 29.4 µM); in the assay on Staphylococcus aureus [18], 4 µg/mL (≈ 7.34 µM). Besides, the MIC with Escherichia coli [19] is 0.125 µg/mL (≈ 0.23 µM); in the assay on Enterococcus faecium, above 128 µg/mL; with Enterobacter cloacae [20] it was 0.5 µg/mL (≈ 0.918 µM); in the assay with Pseudomonas aeruginosa [21], 64 µg/mL (≈ 118 µM); in the assay on Staphylococcus aureus [8], 2 µg/mL (≈ 3.67 µM). In addition, the values for the ED50 in the assay with Staphylococcus aureus [11] (setting [22]), with Pseudomonas aeruginosa [16] and in the assay on Escherichia coli [17] were 2.5 mg/kg, 11 mg/kg and 0.5 mg/kg, respectively.

For the origin of these results see ChEMBL document CHEMBL1124865, “Synthesis and biological evaluation of a series of parenteral 3'-quaternary ammonium cephalosporins” (J Med Chem, 1990).
